Measurements: ChEMBL document CHEMBL3425447, “Discovery of Orally Available Runt-Related Transcription Factor 3 (RUNX3) Modulators for Anticancer Chemotherapy by Epigenetic Activation and Protein Stabilization” (J Med Chem, 2015)

Legend:
[1] = Metabolic stability in rat liver microsomes assessed as compound remaining at 1 uM after 60 mins by LC-ESI/MS/MS analysis in presence of UDPGA; format: ADME; conditions: read-out: Stability
Summary of the method: (§1)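 Rat or human liver microsomes (0.5 mg/ml) incubated with test compound (1 µM) at 37°C for 60 min, with or without NADPH or UDPGA cofactor, n = 2–3. Percent parent remaining quantified by LC-ESI/MS/MS.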

[2] = Metabolic stability in rat liver microsomes assessed as compound remaining at 1 uM after 60 mins by LC-ESI/MS/MS analysis in absence of UDPGA; format: ADME; conditions: read-out: Stability; summary of the method: as §1
Mus musculus = assay: Toxicity against BALB/c nude mouse xenografted with human NCI-H460 cells assessed as body weight loss at 20 mg/kg, po administered daily for 2 weeks; format: organism-based; design: dose 20 mg/kg, route oral; conditions: in vivo, 336 h
Summary of the method: (§2)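 Female SPF BALB/c nude mice, 6 weeks old, injected subcutaneously in the flank with NCI-H460 cells (3 × 10^7/animal). At tumor volume 50–80 mm3, randomized four per group. Dosed orally at 20 mg/kg in 10% DMAC/10% Tween 80 in saline, daily for two weeks, versus vehicle control. Tumor length and width measured by caliper three times weekly; body weight monitored.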

[3] = Terminal half life in Sprague-Dawley rat at 2 mg/kg, iv by LC-MS/MS analysis; format: ADME, organism-based; design: dose 2 mg/kg, route intravenous; conditions: in vivo, read-out: beta t1/2 (converted)
Summary of the method: (§3)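 Specific pathogen-free male SD rats (10 weeks, 298–315 g), n = 3 per route, single dose 2 mg/kg i.v. or 10 mg/kg p.o. Oral vehicle DMAC/Vitamin E TPGS 80/25% solutol HS 15 (10/10/80); dosing volumes 5 (i.v.) and 10 ml/kg (p.o.). Plasma precipitated with acetonitrile containing carbamazepine internal standard, LC-MS/MS. Noncompartmental analysis of mean profiles; linear-trapezoidal AUC (oral 0–5 h, i.v. to infinity).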

[4] = Metabolic stability in human liver microsomes assessed as compound remaining at 1 uM after 60 mins by LC-ESI/MS/MS analysis in absence of UDPGA; format: ADME; conditions: read-out: Stability; summary of the method: as §1
HEK293 [5] = assay: Induction of myc-tagged RUNX3 acetylation in human HEK293 cells assessed as acetylated RUNX3 level at 1 uM after 24 hrs by immunoprecipitation analysis relative to TSA; format: functional
Summary of the method: (§4)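 HEK293 cells (DMEM, 10% FBS) transfected with myc-RUNX3 vector using Lipofectamine 2000. Next day treated at 1 µM for 24 h. Lysates (HEPES pH 7.5, NP-40 buffer) immunoprecipitated with anti-myc antibody and protein G beads at 4°C. Immunoprecipitates western-blotted with anti-acetylated lysine antibody; relative acetylated RUNX3 quantified.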

[6] = Retention time of the compound by HPLC analysis; format: physicochemical
[7] = Metabolic stability in rat liver microsomes assessed as compound remaining at 1 uM after 60 mins byLC-ESI/MS/MS analysis in presence of NADPH; format: ADME; conditions: read-out: Stability; summary of the method: as §1
[8] = AUC(0 to infinity) in Sprague-Dawley rat at 2 mg/kg, iv by LC-MS/MS analysis; format: ADME, organism-based; design: time infinity, dose 2 mg/kg, route intravenous; conditions: plasma
[9] = Metabolic stability in human liver microsomes assessed as compound remaining at 1 uM after 60 mins by LC-ESI/MS/MS analysis in absence of NADPH; format: ADME; conditions: read-out: Stability; summary of the method: as §1
[10] = Clearance in Sprague-Dawley rat at 2 mg/kg, iv by LC-MS/MS analysis; format: ADME, organism-based; design: dose 2 mg/kg, route intravenous; conditions: in vivo; summary of the method: as §3
NCI-H23 = assay: Growth inhibition of human NCI-H23 cells after 5 days by sulforhodamine B assay; format: functional; conditions: NCI-H23, 120 h
[11] = AUC (0 to 5 hrs) in Sprague-Dawley rat at 10 mg/kg, po by LC-MS/MS analysis; format: ADME, organism-based; design: dose 10 mg/kg, route oral; conditions: plasma; summary of the method: as §3
[12] = Oral bioavailability in Sprague-Dawley rat at 10 mg/kg by LC-MS/MS analysis; format: ADME, organism-based; conditions: in vivo; summary of the method: as §3
C2C12 = assay: Induction of RUNX transcriptional activation in mouse C2C12-6xOSE2 cells at 1 uM after 24 hrs by luciferase reporter assay relative to FGF-2; format: functional
Summary of the method: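 C2C12-6xOSE stable cells grown in DMEM with 10% FBS at 37°C, 5% CO2. Seeded at 1 × 10^4 cells/well; next day treated with compound or FGF-2 (1 µM each). After 24 h, luciferase measured with Bright-Glo. Activity expressed as percent of the FGF-2 positive-control response.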

[13] = Metabolic stability in human liver microsomes assessed as compound remaining at 1 uM after 60 mins byLC-ESI/MS/MS analysis in presence of UDPGA; format: ADME; conditions: read-out: Stability; summary of the method: as §1
NCI-H460 [14] = assay: Induction of RUNX3 mRNA expression in human NCI-H460 cells after 24 hrs by RT-PCR analysis; format: functional, cell-based
Summary of the method: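 NCI-H460 cells in RPMI1640 with 10% FBS were plated and treated the following day. After 24 h, total RNA extracted and 1 µg reverse-transcribed. RUNX3 cDNA amplified with specific primers, run on a 1.5% agarose gel and stained with ethidium bromide. GAPDH served as internal control; SNU16 gastric cells served as positive-control line.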

Histone deacetylase = assay: Inhibition of HDAC in human HeLa cell nuclear extract using Fluor de Lys as substrate incubated with compound for 30 mins by microtiter-plate reading flourimeter analysis; format: protein assay
NCI-H460 [15] = assay: Antitumor activity against human NCI-H460 cells xenografted in BALB/c nude mouse assessed as reduction in tumor weight at 20 mg/kg, po administered daily for 2 weeks measured every 2 or 3 days for 14 days; format: functional; summary of the method: as §2
[16] = Metabolic stability in human liver microsomes assessed as compound remaining at 1 uM after 60 mins byLC-ESI/MS/MS analysis in presence of NADPH; format: ADME; conditions: read-out: Stability; summary of the method: as §1
[17] = Terminal half life in Sprague-Dawley rat at 10 mg/kg, po by LC-MS/MS analysis; format: ADME, organism-based; design: dose 10 mg/kg, route oral; conditions: in vivo, read-out: beta t1/2 (converted); summary of the method: as §3
[18] = Growth inhibition of human PC3 cells after 5 days by sulforhodamine B assay; format: functional; conditions: PC-3, 120 h
[19] = Metabolic stability in mouse liver microsomes assessed as compound remaining at 1 uM after 30 mins by LC-ESI/MS/MS analysis in absence of NADPH; format: ADME; conditions: read-out: Stability
Summary of the method: (§5)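 Compound at 1 µM incubated in triplicate with pooled mouse liver microsomes (0.5 mg/ml final) in 0.1 M potassium phosphate, pH 7.4, at 37°C, with or without 1 mM NADPH. Reactions stopped at 0 and 30 min with ice-cold acetonitrile containing internal standard. After centrifugation, supernatant analyzed by LC-ESI/MS/MS; percent remaining from analyte/IS peak-area ratios. Buspirone served as positive control.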

ACHN = assay: Growth inhibition of human ACHN cells after 5 days by sulforhodamine B assay; format: functional; conditions: 120 h
[20] = Metabolic stability in mouse liver microsomes assessed as compound remaining at 1 uM after 30 mins byLC-ESI/MS/MS analysis in presence of NADPH; format: ADME; conditions: read-out: Stability; summary of the method: as §5
HEK293 [21] = assay: Induction of myc-tagged RUNX3 acetylation in human HEK293 cells assessed as RUNX3 level at 1 uM after 24 hrs by immunoprecipitation analysis relative to TSA; format: functional; summary of the method: as §4
[22] = Growth inhibition of human HCT15 cells after 5 days by sulforhodamine B assay; format: functional; conditions: HCT-15, 120 h
[23] = Cmax in Sprague-Dawley rat at 10 mg/kg, po by LC-MS/MS analysis; format: ADME, organism-based; design: dose 10 mg/kg, route oral; conditions: in vivo; summary of the method: as §3
[24] = Growth inhibition of human NUGC3 cells after 5 days by sulforhodamine B assay; format: functional; conditions: NUGC-3, 120 h
[25] = Tmax in Sprague-Dawley rat at 10 mg/kg, po by LC-MS/MS analysis; format: ADME, organism-based; design: dose 10 mg/kg, route oral; conditions: in vivo; summary of the method: as §3
[26] = Volume of distribution at steady state in Sprague-Dawley rat at 2 mg/kg, iv by LC-MS/MS analysis; format: ADME, organism-based; design: dose 2 mg/kg, route intravenous; conditions: in vivo, read-out: Vdss; summary of the method: as §3
[27] = Metabolic stability in rat liver microsomes assessed as compound remaining at 1 uM after 60 mins by LC-ESI/MS/MS analysis in absence of NADPH; format: ADME; conditions: read-out: Stability; summary of the method: as §1
MDA-MB-231 = assay: Growth inhibition of human MDA-MB-231 cells after 5 days by sulforhodamine B assay; format: functional; conditions: MDA-MB-231, 120 h

Structure (SMILES): O=C(/C=C/c1cccn(Cc2ccc3ccccc3n2)c1=O)NO
- remaining at 1 h, 1 µM [1]: 72.4%
- remaining at 1 h, 1 µM [2]: 88.9%
- Activity (Mus musculus): Non-toxic
- half-life [3]: 4.4 h
- remaining at 1 h, 1 µM [4]: 95.2%
- fold change (FC) (HEK293 [5]): 77.5
- Retention_time [6]: 9.606 min
- remaining at 1 h, 1 µM [7]: 83.5%
- AUC(0-inf) [8]: 354 ng·h/mL
- remaining at 1 h, 1 µM [9]: 74.7%
- clearance [10]: 93.3 mL/min/kg
- GI50 (NCI-H23): 130 nM
- AUC(0-t) at 4 h [11]: 863 ng·h/mL
- bioavailability [12]: 48.7%
- Activity (C2C12): 687.5%
- remaining at 1 h, 1 µM [13]: 99.7%
- Activity (NCI-H460 [14]): Dose-dependent effect
- IC50 (Histone deacetylase): 30 nM
- inhibition in vivo at 20 mg/kg (NCI-H460 [15]): 45.7%
- remaining at 1 h, 1 µM [16]: 75.5%
- half-life [17]: 10.3 h
- GI50 [18]: 490 nM
- remaining at 0.5 h, 1 µM [19]: 100%
- GI50 (ACHN): 250 nM
- remaining at 0.5 h, 1 µM [20]: 90.3%
- fold change (FC) (HEK293 [21]): 29.3
- GI50 [22]: 380 nM
- Cmax [23]: 142 ng/mL
- GI50 [24]: 710 nM
- Tmax [25]: 0.67 h
- Vd [26]: 14 L/kg
- remaining at 1 h, 1 µM [27]: 92%
- GI50 (MDA-MB-231): 100 nM
